Assay results reported in ChEMBL document CHEMBL1152550, “Synthesis and structure-activity relationships of N-aryl(indol-3-yl)glyoxamides as antitumor agents” (Bioorg Med Chem, 2009).

Tests used:
Assay type in all cases: functional, cell-based
L1210 = experiment: Cytotoxicity against mouse L1210 cells after 48 hrs by XTT assay; details: L1210, 48 h
[1] = Cell cycle arrest in human KB/HeLa cells assessed as accumulation in G2/M phase by cytometric analysis
Outline: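 HeLa/KB cells; nuclei isolated with detergent lysis, trypsin, RNA digestion and spermine chromatin stabilisation, then stained stoichiometrically with propidium iodide. Read by flow cytometry with doublet discrimination, FL2 detector collecting 564–606 nm emission; DNA histograms analysed for cell cycle phase distribution across a concentration series (dose–response).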

[2] = Cytotoxicity against human KB/HeLa cells after 48 hrs by XTT assay
SK-OV-3 = experiment: Cytotoxicity against human SKOV3 cells after 48 hrs by XTT assay; details: SK-OV-3, 48 h

SMILES | IC50 (L1210) | Activity [1] | IC50 [2] | IC50 (SK-OV-3)
O=C(Nc1ccncc1)C(=O)c1cn(Cc2ccc(F)cc2)c2ccccc12 | 0.455 µM | Dose-dependent effect | 0.054 µM | 0.455 µM
O=C(Nc1ccncc1)C(=O)c1cn(Cc2ccc(Cl)cc2)c2ccccc12 [INDIBULIN] | 0.044 µM | Dose-dependent effect | 0.044 µM | 0.077 µM
COc1cc(NC(=O)C(=O)c2cn(Cc3ccc(F)cc3)c3ccccc23)cc(OC)c1OC | 0.378 µM |  | 0.378 µM | 3.78 µM
O=C(Nc1ccc(Br)cc1)C(=O)c1cn(Cc2ccc(F)cc2)c2ccccc12 | 3.88 µM |  | 3.88 µM | 3.88 µM
CCOC(=O)c1ccc(NC(=O)C(=O)c2cn(Cc3ccc(F)cc3)c3ccccc23)cc1 | 3.94 µM |  | 3.94 µM | 3.94 µM
O=C(C(=O)N1CCN(c2ccncc2)CC1)c1cn(Cc2ccc(F)cc2)c2ccccc12 | 3.96 µM |  | > 10 µM | > 10 µM
O=C(Nc1ccc([N+](=O)[O-])cc1)C(=O)c1cn(Cc2ccc(F)cc2)c2ccccc12 | > 10 µM |  | > 10 µM | > 10 µM
O=C(Nc1ccccn1)C(=O)c1cn(Cc2ccc(F)cc2)c2ccccc12 | 8.3 µM |  | > 10 µM | > 10 µM
O=C(Nc1cccnc1)C(=O)c1cn(Cc2ccc(F)cc2)c2ccccc12 | 4.69 µM |  | 4.69 µM | 4.69 µM
O=C(Nc1ccc(F)cc1)C(=O)c1cn(Cc2ccc(F)cc2)c2ccccc12 | 4.48 µM |  | 7.94 µM | > 10 µM
N#Cc1ccc(NC(=O)C(=O)c2cn(Cc3ccc(F)cc3)c3ccccc23)cc1 | > 10 µM |  | > 10 µM | > 10 µM
